Test results as given in ChEMBL document CHEMBL1158680, “Chemical constituents and biological activities of the fruit of Zanthoxylum integrifoliolum” (1999).

Columns and labels:
Aorta [1] = test: Vasorelaxation activity in rat aorta assessed as inhibition of norepinephrine-induced phasic contraction at 1 ug/ml preincubated for 15 mins relative to control; type: functional; set-up: scale not given: the % may be the effect or the level left
Procedure, shortened: (§1)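 Rat aorta was preincubated with test sample or 0.1% DMSO vehicle at 37 °C for 15 min. Contraction was then evoked with high K+ (80 mM) or norepinephrine (3 μM). Response is expressed as percent of control contraction, mean ± SEM, n = 3.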

Aorta [2] = test: Vasorelaxation activity in rat aorta assessed as inhibition of norepinephrine-induced tonic contraction at 1 ug/ml preincubated for 15 mins relative to control; type: functional; set-up: scale not given: the % may be the effect or the level left; procedure, shortened: as §1

## COc1cc2nc(N3CCN(C(=O)c4ccco4)CC3)nc(N)c2cc1OC [PRAZOSIN]
Aorta [1]
  Activity: 0%
Aorta [2]
  Activity: 0%
